≈ marks a conversion by molar mass, not a printed value. Calls of active or inactive are those of the source. The calls are words filed in the database; no cut-off is given here.
What was measured:
OVCAR-3 [1] = assay: Cytotoxicity against human OVCAR-3 cells after 48 hrs by MTT assay; type: functional; settings: for CC50: OVCAR-3, 48 h, read-out: CD50 (the source's name)
In short: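 OVCAR-3 cells were exposed to a range of concentrations for 48 h, and viability was read by MTT colorimetric assay. CD50 was determined by the MTT method. Data are reported as mean ± SD (n = 4).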

HeLa = assay: Cytotoxicity against human HeLa cells after 48 hrs by MTT assay; type: functional; settings: read-out: CD50 (the source's name)
HepG2 = assay: Cytotoxicity against human HepG2 cells after 48 hrs by MTT assay; type: functional; settings: for CC50: HepG2, 48 h, read-out: CD50 (the source's name)
Enterococcus = assay: Antibacterial activity against vancomycin-resistant Enterococcus CKU-17; type: functional
Enterococcus faecalis = assay: Antibacterial activity against Enterococcus faecalis; type: functional
Escherichia coli = assay: Antibacterial activity against Escherichia coli; type: functional
Staphylococcus aureus [2] = assay: Antibacterial activity against Staphylococcus aureus; type: functional
Staphylococcus aureus [3] = assay: Antibacterial activity against methicillin-resistant Staphylococcus aureus; type: functional
OVCAR-3 (Homo sapiens) = assay: Cytotoxicity against human OVCAR-3 cells after 48 hrs by MTT assay
OVCAR-3 [4] = assay: Cytotoxicity against human OVCAR-3 cells assessed as half cell death at CD50 after 24 hrs by MTT assay; type: functional, cell-based
In short: (§1)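 OVCAR-3 cells were seeded at 5 × 10^3 per well and grown 24 h. […] Compound was washed out, fresh medium was added, and cells were incubated a further 48 h at 37 °C. Viable cells were read by MTT at OD 570 nm as % of control, mean ± SD (n = 4).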

OVCAR-3 [5] = assay: Cytotoxicity against human OVCAR-3 cells assessed as half cell death at 4 times CD50 up to 2 hrs by MTT assay; type: functional, cell-based; in short: as §1
OVCAR-3 [6] = assay: Cytotoxicity against human OVCAR-3 cells assessed as half cell death at 2 times CD50 after 6 hrs by MTT assay; type: functional, cell-based; in short: as §1

| Compound | CC50 (OVCAR-3 [1]) | CC50 (HeLa) | CC50 (HepG2) | MIC (Enterococcus) | MIC (Enterococcus faecalis) | MIC (Escherichia coli) | MIC (Staphylococcus aureus [2]) | MIC (Staphylococcus aureus [3]) | Activity (OVCAR-3 [1]) | Activity (HepG2) | Activity (OVCAR-3 (Homo sapiens)) | Activity (OVCAR-3 [4]) | Activity (OVCAR-3 [5]) | Activity (OVCAR-3 [6]) |
| --- | --- | --- | --- | --- | --- | --- | --- | --- | --- | --- | --- | --- | --- | --- |
| C=C1CC[C@@H](O)[C@]2(C)CC[C@@H]3[C@H](OC(=O)[C@H]3C)[C@@H]12 | 95 µg/mL (≈ 379 µM) | > 100 µg/mL | > 100 µg/mL |  |  |  |  |  |  |  |  |  |  |  |
| C=C1CC[C@@H](O)[C@]2(C)CC[C@@H](C(=C)C(=O)OCC)[C@H](O)[C@@H]12 | 75 µg/mL (≈ 255 µM) | 75 µg/mL (≈ 255 µM) | 50 µg/mL (≈ 170 µM) |  |  |  |  |  |  |  |  |  |  |  |
| C=C1[C@@H]2[C@H]3OC(=O)[C@@H](C)[C@@H]3CCC(=C)[C@@H]2C[C@H]1O | 65 µg/mL (≈ 262 µM) | 65 µg/mL (≈ 262 µM) | 75 µg/mL (≈ 302 µM) |  |  |  |  |  |  |  |  |  |  |  |
| C=C1C(=O)O[C@@H]2[C@@H]3[C@](C)(CCC[C@@]3(C)O)CC[C@@H]12 [ARBUSCULIN A] | 7.5 µg/mL (≈ 30 µM) | 7.5 µg/mL (≈ 30 µM) | 10 µg/mL (≈ 39.9 µM) |  |  |  |  |  |  |  |  |  |  |  |
| O=C(N[C@H](CO)[C@H](O)c1ccc([N+](=O)[O-])cc1)C(Cl)Cl [CHLORAMPHENICOL] |  |  |  | 6.25 µg/mL (≈ 19.3 µM) | 6.25 µg/mL (≈ 19.3 µM) |  |  |  |  |  |  |  |  |  |
| C[C@@H]1C(=O)O[C@H]2[C@H]1CC[C@@]1(C)[C@H](O)CC[C@@](C)(O)[C@H]21 [COLARTIN] | 100 µg/mL (≈ 373 µM) | 100 µg/mL (≈ 373 µM) | > 100 µg/mL | > 800 µg/mL | > 800 µg/mL | > 800 µg/mL | > 800 µg/mL |  |  |  |  |  |  |  |
| C=C1C(=O)O[C@@H]2/C=C(\C)CC/C=C(\C)CC[C@@H]12 [COSTUNOLIDE] | 2 µg/mL (≈ 8.61 µM) | 2 µg/mL (≈ 8.61 µM) | 1.6 µg/mL (≈ 6.89 µM) | 400 µg/mL (≈ 1720 µM) | 400 µg/mL (≈ 1720 µM) | > 800 µg/mL | 100 µg/mL (≈ 430 µM) | 200 µg/mL (≈ 861 µM) | Dose-dependent effect | Dose-dependent effect | Dose-dependent effect |  |  |  |
| C=C1CC[C@H]2C(=C)CC[C@H]3C(=C)C(=O)O[C@@H]3[C@@H]12 [DEHYDROCOSTUSLACTONE] | 2.5 µg/mL (≈ 10.9 µM) | 3.5 µg/mL (≈ 15.2 µM) | 3.5 µg/mL (≈ 15.2 µM) | > 800 µg/mL | > 800 µg/mL | > 800 µg/mL | 400 µg/mL (≈ 1740 µM) | 800 µg/mL (≈ 3470 µM) | Dose-dependent effect | Dose-dependent effect | Dose-dependent effect |  |  |  |
| C=C(CO)[C@@H]1CC[C@@]2(C)CCC[C@@](C)(O)[C@@H]2C1 [ILICIC ALCOHOL] | > 100 µg/mL | > 100 µg/mL | > 100 µg/mL |  |  |  |  |  |  |  |  |  |  |  |
| C=C1[C@@H]2[C@H]3OC(=O)C(=C)[C@@H]3CCC(=C)[C@@H]2C[C@H]1O [ISOZALUZANIN C] | 7.5 µg/mL (≈ 30.4 µM) | 13.5 µg/mL (≈ 54.8 µM) | 15 µg/mL (≈ 60.9 µM) |  |  |  |  |  |  |  |  |  |  |  |
| C=C1CC[C@H]2C(=C)CC[C@@H]3[C@H](OC(=O)[C@@]3(O)C[C@]3(C)CCC(=O)[C@]4(C)CC[C@H]5C(=C)C(=O)O[C@@H]5[C@@H]34)[C@@H]12 [LAPPADILACTONE] | 2.5 µg/mL (≈ 5.05 µM) | 1.8 µg/mL (≈ 3.64 µM) | 2.4 µg/mL (≈ 4.85 µM) |  |  |  |  |  | Dose-dependent effect | Dose-dependent effect | Dose-dependent effect | Active | Active | Active |
| C=C1CC[C@H]2C(=C)CC[C@@H]3[C@H](OC(=O)[C@@]3(O)CC(C)=O)[C@@H]12 [LAPPALONE] | > 100 µg/mL | > 100 µg/mL | > 100 µg/mL |  |  |  |  |  |  |  |  |  |  |  |
| C=C1CC[C@@H](O)[C@]2(C)CC[C@H]3C(=C)C(=O)O[C@@H]3[C@@H]12 [REYNOSIN] | 7.5 µg/mL (≈ 30.2 µM) | 7.5 µg/mL (≈ 30.2 µM) | 11 µg/mL (≈ 44.3 µM) | > 800 µg/mL | > 800 µg/mL | > 800 µg/mL | 800 µg/mL (≈ 3220 µM) | > 800 µg/mL |  |  |  |  |  |  |
| C=C1C(=O)O[C@@H]2[C@H]3C(C)=CC[C@@H](O)[C@]3(C)CC[C@@H]12 [SANTAMARIN] | 10 µg/mL (≈ 40.3 µM) | 10 µg/mL (≈ 40.3 µM) | 7.5 µg/mL (≈ 30.2 µM) | > 800 µg/mL | > 800 µg/mL | > 800 µg/mL | 800 µg/mL (≈ 3220 µM) | 800 µg/mL (≈ 3220 µM) |  |  |  |  |  |  |
| CN[C@H](CC(C)C)C(=O)N[C@H]1C(=O)N[C@@H](CC(N)=O)C(=O)N[C@H]2C(=O)N[C@H]3C(=O)N[C@H](C(=O)N[C@H](C(=O)O)c4cc(O)cc(O)c4-c4cc3ccc4O)[C@H](O)c3ccc(c(Cl)c3)Oc3cc2cc(c3O[C@@H]2O[C@H](CO)[C@@H](O)[C@H](O)[C@H]2O[C@H]2C[C@](C)(N)[C@H](O)[C@H](C)O2)Oc2ccc(cc2Cl)[C@H]1O [VANCOMYCIN] |  |  |  | > 100 µg/mL | 3.13 µg/mL (≈ 2.16 µM) |  | 1.56 µg/mL (≈ 1.08 µM) | 1.56 µg/mL (≈ 1.08 µM) |  |  |  |  |  |  |
| C=C1[C@@H]2[C@H]3OC(=O)C(=C)[C@@H]3CCC(=C)[C@@H]2C[C@@H]1O [ZALUZANIN C] | 15 µg/mL (≈ 60.9 µM) | 22 µg/mL (≈ 89.3 µM) | 34 µg/mL (≈ 138 µM) |  |  |  |  |  |  |  |  |  |  |  |
| GENTAMICIN |  |  |  |  |  | 3.13 µg/mL | 0.78 µg/mL | > 100 µg/mL |  |  |  |  |  |  |

From ChEMBL document CHEMBL1146590, “Cytotoxic sesquiterpene lactones from the root of Saussurea lappa” (2003)
